Results: ChEMBL document CHEMBL1649098 (ACS Med Chem Lett, 2011)
Active and inactive are the calls of the source.

How the values were obtained:
[1] = target: T1, Fatty-acid amide hydrolase 1 (Rattus norvegicus) (UniProt P97612); experiment: Irreversible inhibition of His-tagged rat FAAH N-terminal transmembrane-deleted truncated form expressed in Escherichia coli assessed as ratio of Kinact to Ki by GDH-coupled FAAH assay
T1 sequence (whole entry): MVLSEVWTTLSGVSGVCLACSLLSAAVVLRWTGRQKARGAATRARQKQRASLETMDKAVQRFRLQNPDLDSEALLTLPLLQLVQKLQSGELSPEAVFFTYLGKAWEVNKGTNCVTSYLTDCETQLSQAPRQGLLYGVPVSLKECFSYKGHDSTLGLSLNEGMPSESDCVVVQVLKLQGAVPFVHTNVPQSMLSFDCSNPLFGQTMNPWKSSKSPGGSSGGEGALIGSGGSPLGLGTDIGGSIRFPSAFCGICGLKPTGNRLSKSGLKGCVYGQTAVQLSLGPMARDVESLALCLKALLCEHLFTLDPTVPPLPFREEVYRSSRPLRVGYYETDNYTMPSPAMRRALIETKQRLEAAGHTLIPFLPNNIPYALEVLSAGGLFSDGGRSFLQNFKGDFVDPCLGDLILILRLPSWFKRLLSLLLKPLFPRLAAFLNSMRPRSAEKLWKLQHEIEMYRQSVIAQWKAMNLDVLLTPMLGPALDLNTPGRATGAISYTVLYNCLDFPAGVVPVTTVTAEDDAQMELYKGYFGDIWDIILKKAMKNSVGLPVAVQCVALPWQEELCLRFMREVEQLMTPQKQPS
Procedure, shortened: (§1)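 Irreversible potency was measured as the second-order rate constant kinact/Ki in an enzyme-coupled FAAH assay (human or rat enzyme). Values are the average of at least two independent determinations ±SD.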

[2] = target: T2, Fatty-acid amide hydrolase 1 (Homo sapiens) (UniProt O00519); experiment: Irreversible inhibition of His-tagged human FAAH N-terminal transmembrane-deleted truncated form expressed in Escherichia coli assessed as ratio of Kinact to Ki by GDH-coupled FAAH assay; procedure, shortened: as §1
T2 sequence (whole entry): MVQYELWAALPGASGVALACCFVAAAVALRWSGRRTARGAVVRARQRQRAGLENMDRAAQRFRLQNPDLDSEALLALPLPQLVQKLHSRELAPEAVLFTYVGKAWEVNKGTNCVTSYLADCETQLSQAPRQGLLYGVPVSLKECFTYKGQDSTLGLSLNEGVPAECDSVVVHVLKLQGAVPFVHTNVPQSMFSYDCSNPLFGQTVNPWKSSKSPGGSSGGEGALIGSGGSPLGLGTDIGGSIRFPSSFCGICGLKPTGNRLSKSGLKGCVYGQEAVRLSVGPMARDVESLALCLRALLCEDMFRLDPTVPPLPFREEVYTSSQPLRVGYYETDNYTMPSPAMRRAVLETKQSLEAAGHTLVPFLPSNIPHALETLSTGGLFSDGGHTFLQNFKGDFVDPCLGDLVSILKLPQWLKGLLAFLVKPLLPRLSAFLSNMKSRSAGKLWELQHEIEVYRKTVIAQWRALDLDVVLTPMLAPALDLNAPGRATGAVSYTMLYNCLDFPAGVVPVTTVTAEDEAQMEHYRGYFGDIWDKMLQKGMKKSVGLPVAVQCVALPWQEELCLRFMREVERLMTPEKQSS

[3] = target: T3, Cytochrome P450 3A4 (Homo sapiens, UniProt P08684); experiment: Inhibition of CYP3A4 uisng testosterone substrate; type: ADME
Procedure, shortened: (§2)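 CYP inhibition was tested in human liver microsomes with relevant probe substrates.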

[4] = target: Cytochrome P450 2D6 (Homo sapiens, UniProt P10635); experiment: Inhibition of CYP2D6; type: ADME; procedure, shortened: as §2
[5] = target: T3, Cytochrome P450 3A4; experiment: Inhibition of CYP3A4 uisng midazolam substrate; type: ADME; procedure, shortened: as §2
[6] = target: T4, Fatty-acid amide hydrolase 1 (Mus musculus) (UniProt O08914); experiment: Inhibition of FAAH in mouse brain membrane proteomes at 100 uM by competitive activity based protein profiling; type: cell membranes
T4 sequence (whole entry): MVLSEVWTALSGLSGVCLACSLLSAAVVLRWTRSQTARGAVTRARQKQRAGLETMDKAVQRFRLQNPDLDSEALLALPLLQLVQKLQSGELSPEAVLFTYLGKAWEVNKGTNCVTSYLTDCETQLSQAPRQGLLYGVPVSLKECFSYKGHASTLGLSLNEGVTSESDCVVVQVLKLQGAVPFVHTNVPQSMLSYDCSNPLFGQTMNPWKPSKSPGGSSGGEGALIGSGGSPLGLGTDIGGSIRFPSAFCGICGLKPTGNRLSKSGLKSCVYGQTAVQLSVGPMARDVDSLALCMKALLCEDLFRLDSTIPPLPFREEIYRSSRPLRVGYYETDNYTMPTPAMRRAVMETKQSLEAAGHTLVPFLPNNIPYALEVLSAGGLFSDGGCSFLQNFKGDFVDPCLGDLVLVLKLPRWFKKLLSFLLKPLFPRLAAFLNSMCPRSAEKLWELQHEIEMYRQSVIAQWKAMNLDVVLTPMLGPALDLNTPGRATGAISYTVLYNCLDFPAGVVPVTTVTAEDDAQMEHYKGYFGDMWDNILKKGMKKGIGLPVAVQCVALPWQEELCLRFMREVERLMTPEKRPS
Procedure, shortened: (§3)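 Competitive activity-based protein profiling used human and mouse brain membrane and soluble liver proteomes. Each was treated with compound at 10 or 100 μM or with DMSO, then labelled with FP-rhodamine. Serine hydrolases were resolved on fluorescent gels. Enzymes with reduced labelling intensity in the presence of inhibitor were scored as targets.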

[7] = target: T2, Fatty-acid amide hydrolase 1 (Homo sapiens); details: 100 uM
[8] = target: T2, Fatty-acid amide hydrolase 1 (Homo sapiens); details: 10 uM
[9] = target: T4, Fatty-acid amide hydrolase 1 (Mus musculus); experiment: Inhibition of FAAH in mouse brain membrane proteomes at 10 uM by competitive activity based protein profiling; type: cell membranes; procedure, shortened: as §3
[10] = species on record: Mus musculus; experiment: Inhibition of fluorophosphonate-reactive 55/65 kDa serine proteases in mouse liver soluble proteomes at 100 uM by competitive activity based protein profiling
Procedure, shortened: (§4)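 Competitive activity-based protein profiling of human or mouse liver soluble proteome. Proteome was treated with inhibitor at 10 or 100 μM, or DMSO, then labelled with FP-rhodamine. Serine hydrolases were resolved on gel and read by fluorescent gel imaging. Bands with reduced labelling intensity in the presence of inhibitor were scored as targets.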

[11] = species on record: Homo sapiens; experiment: Inhibition of fluorophosphonate-reactive 55/65 kDa serine proteases in human liver soluble proteomes at 100 uM by competitive activity based protein profiling; procedure, shortened: as §4
[12] = system: Rattus norvegicus; experiment: Antihyperalgesic activity in orally dosed Sprague-Dawley rat model of complete Freund's adjuvant-induced inflammatory pain model assessed as reduction in mechanical allodynia measured 4 hrs post dose; type: functional
Procedure, shortened: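 CFA was injected subcutaneously into the plantar surface of the rat hind paw. Oral dosing at 0.1-10 mg/kg began 5 days post-injection, once mechanical paw withdrawal threshold had fallen. Mechanical allodynia was read as paw withdrawal threshold 4 h after dosing. n=8 rats per group; significance versus vehicle-treated groups at p<0.05.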

[13] = species on record: Rattus norvegicus; details: Sprague-Dawley, 10 mg/kg

Cytochrome P450 2D6, sequence (P10635 whole entry): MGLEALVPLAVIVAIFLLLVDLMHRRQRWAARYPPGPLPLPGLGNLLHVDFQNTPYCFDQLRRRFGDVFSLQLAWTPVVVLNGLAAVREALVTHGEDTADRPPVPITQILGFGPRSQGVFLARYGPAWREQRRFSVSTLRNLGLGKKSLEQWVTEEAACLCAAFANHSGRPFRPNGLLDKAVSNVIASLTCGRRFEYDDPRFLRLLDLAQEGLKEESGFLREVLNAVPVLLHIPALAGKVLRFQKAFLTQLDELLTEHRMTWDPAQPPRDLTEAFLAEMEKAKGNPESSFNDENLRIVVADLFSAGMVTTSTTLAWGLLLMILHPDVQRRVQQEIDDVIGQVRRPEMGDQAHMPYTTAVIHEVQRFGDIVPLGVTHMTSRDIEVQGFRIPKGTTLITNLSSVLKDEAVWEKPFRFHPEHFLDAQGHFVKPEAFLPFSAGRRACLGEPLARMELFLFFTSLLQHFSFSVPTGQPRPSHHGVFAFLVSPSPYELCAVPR
T3 sequence (P08684 whole entry): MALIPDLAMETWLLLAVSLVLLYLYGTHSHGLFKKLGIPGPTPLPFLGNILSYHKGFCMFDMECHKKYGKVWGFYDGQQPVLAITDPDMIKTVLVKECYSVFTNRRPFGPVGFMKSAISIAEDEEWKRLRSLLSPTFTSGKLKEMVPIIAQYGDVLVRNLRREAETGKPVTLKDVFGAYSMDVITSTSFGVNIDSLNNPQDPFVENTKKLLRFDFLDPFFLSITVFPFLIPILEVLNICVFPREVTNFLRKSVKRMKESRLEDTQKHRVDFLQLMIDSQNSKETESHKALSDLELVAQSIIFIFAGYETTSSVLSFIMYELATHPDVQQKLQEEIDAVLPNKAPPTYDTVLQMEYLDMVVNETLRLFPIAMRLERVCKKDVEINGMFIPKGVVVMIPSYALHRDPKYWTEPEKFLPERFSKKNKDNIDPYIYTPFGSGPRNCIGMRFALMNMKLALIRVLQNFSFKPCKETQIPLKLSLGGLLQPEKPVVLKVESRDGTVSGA

SMILES	Ratio [1]	Ratio [2]	further results
O=C(Nc1cccnc1)N1CCC(=Cc2cccc(Oc3ccc(C(F)(F)F)cn3)c2)CC1	15100 M⁻¹ s⁻¹	21600 M⁻¹ s⁻¹	IC50 [3]: 0.8 µM; IC50 [4]: 1.4 µM; IC50 [5]: 4.3 µM
O=C(Nc1cccnc1)N1CCC(Cc2cccc(Oc3ccc(C(F)(F)F)cn3)c2)C1 (centres undefined)		88 M⁻¹ s⁻¹	
O=C(Nc1cccnc1)N1CCC/C(=C\c2cccc(Oc3ccc(C(F)(F)F)cn3)c2)C1	233 M⁻¹ s⁻¹	1150 M⁻¹ s⁻¹	
O=C(Nc1cccnn1)N1CCC(=Cc2cccc(Oc3ccc(C(F)(F)F)nc3)c2)CC1	2020 M⁻¹ s⁻¹	26600 M⁻¹ s⁻¹	
O=C(Nc1cccnc1)N1CCC/C(=C/c2cccc(Oc3ccc(C(F)(F)F)cn3)c2)C1	22 M⁻¹ s⁻¹	35 M⁻¹ s⁻¹	
O=C(Nc1cnccn1)N1CCC(=Cc2cccc(Oc3ccc(C(F)(F)F)cn3)c2)CC1	23700 M⁻¹ s⁻¹	42600 M⁻¹ s⁻¹	IC50 [3]: 23.5 µM; IC50 [4]: 25.1 µM; IC50 [5]: 30 µM
O=C(Nc1cccnn1)N1CCC(=Cc2cccc(Oc3ccc(C4CC4)cn3)c2)CC1	46300 M⁻¹ s⁻¹	28800 M⁻¹ s⁻¹	
Cc1ccc(NC(=O)N2CCC(=Cc3cccc(Oc4ccc(C(F)(F)F)cn4)c3)CC2)cn1	5210 M⁻¹ s⁻¹	13100 M⁻¹ s⁻¹	IC50 [3]: 3 µM; IC50 [4]: 1.6 µM; IC50 [5]: 11.8 µM
Cc1ccnc(Oc2cccc(C=C3CCN(C(=O)Nc4cccnn4)CC3)c2)c1		1580 M⁻¹ s⁻¹	
NC(=O)c1cccc(-c2cccc(OC(=O)NC3CCCCC3)c2)c1			inhibition [6]: Active; inhibition [7]: Active; inhibition [8]: Active; inhibition [9]: Active; inhibition [10]: Active; inhibition [11]: Active
COc1ccc(NC(=O)N2CCC(=Cc3cccc(Oc4ccc(C(F)(F)F)cn4)c3)CC2)cn1	11400 M⁻¹ s⁻¹	16000 M⁻¹ s⁻¹	
O=C(Nc1cccnc1)N1CCC(Cc2cccc(Oc3ccc(C(F)(F)F)cn3)c2)CC1			MED [12]: 3 mg/kg
O=C(Nc1cccnn1)N1CCC(=Cc2cccc(Oc3ccccc3)c2)CC1	1900 M⁻¹ s⁻¹	1530 M⁻¹ s⁻¹	
O=C(Nc1ccccn1)N1CCC(=Cc2cccc(Oc3ccc(C(F)(F)F)cn3)c2)CC1	563 M⁻¹ s⁻¹	6090 M⁻¹ s⁻¹	
COc1ccc2cc([C@H](C)C(=O)O)ccc2c1			inhibition [13]: Active
O=C(Nc1ccccc1)N1CCC(=Cc2cccc(Oc3ccc(C(F)(F)F)cn3)c2)CC1	584 M⁻¹ s⁻¹	4800 M⁻¹ s⁻¹	
Cc1ccc(Oc2cccc(C=C3CCN(C(=O)Nc4cccnn4)CC3)c2)nc1	5530 M⁻¹ s⁻¹	21500 M⁻¹ s⁻¹	
Cc1noc(NC(=O)N2CCC(=Cc3cccc(Oc4ccc(C(F)(F)F)cn4)c3)CC2)c1C	54400 M⁻¹ s⁻¹	7990 M⁻¹ s⁻¹	
O=C(Nc1noc2ccccc12)N1CCC(=Cc2cccc(Oc3ccc(C(F)(F)F)cn3)c2)CC1	30200 M⁻¹ s⁻¹	3930 M⁻¹ s⁻¹	
CCOc1ccc(Oc2cccc(C=C3CCN(C(=O)Nc4cccnn4)CC3)c2)nc1	11700 M⁻¹ s⁻¹	9230 M⁻¹ s⁻¹	
Cc1cccnc1Oc1cccc(C=C2CCN(C(=O)Nc3cccnn3)CC2)c1	256 M⁻¹ s⁻¹	2200 M⁻¹ s⁻¹	
O=C(Nc1cccnn1)N1CCC(=Cc2cccc(Oc3ccc(C(F)(F)F)cc3)c2)CC1	22900 M⁻¹ s⁻¹	18900 M⁻¹ s⁻¹	
O=C(Nc1cccnc1)N1CC/C(=C\c2cccc(Oc3ccc(C(F)(F)F)cn3)c2)C1		144 M⁻¹ s⁻¹	
O=C(Nc1cccnc1)N1CC(=Cc2cccc(Oc3ccc(C(F)(F)F)cn3)c2)C1	173 M⁻¹ s⁻¹	298 M⁻¹ s⁻¹	
Cc1cccc(Oc2cccc(C=C3CCN(C(=O)Nc4cccnn4)CC3)c2)n1	586 M⁻¹ s⁻¹	1090 M⁻¹ s⁻¹	
O=C(Nc1cccnc1)N1CC/C(=C/c2cccc(Oc3ccc(C(F)(F)F)cn3)c2)C1		< 16 M⁻¹ s⁻¹	
